Assay results published in ChEMBL document CHEMBL1121474, “Peptidoaminobenzophenones, a novel class of ring-opened derivatives of 1,4-benzoidazepines” (J Med Chem, 1980).

What was measured:
Mus musculus [1] = species: Mus musculus; test: Effective dose required for 50% reduction of the control response was obtained by graphical interpolation rotarod performance; format: functional
Summary of the method: (§1)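 Oral dosing in mice; rod rotating at 5 rpm tested at 60 min after dosing, counting animals falling off within 2 min. ED50 by graphical interpolation.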

Mus musculus [2] = species: Mus musculus; test: Dose required to prevent convulsion and death in 50% of mice during a 2 hr observation was obtained by graphical interpolation anti-pentylenetetrazole; format: functional
Summary of the method: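 Groups of five mice dosed orally, then challenged 60 min later with 125 mg/kg pentylenetetrazol subcutaneously. ED50 = dose preventing convulsion and death in 50% of animals over a 2 h observation, by graphical interpolation.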

Mus musculus [3] = species: Mus musculus; test: Antifighting activity was measured by the antagonism against foot-shock induced fighting; format: functional
Summary of the method: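 Mice dosed orally; pairs confined under inverted glass enclosure and given foot shock (5 Hz, 2 ms, DC 50 V); pairs with 15-20 fighting episodes in 3 min selected. Five pairs per dose; responses counted before and at 60 min after dosing. ED50 (50% inhibition) by graphical interpolation.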

[4] = (§2) Lethal dose (LD50) required to inhibit the spontaneous motor activity.; format: toxicity, organism-based; conditions: mouse, in vivo
Summary of the method: (§3)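 Acute oral toxicity in mice, groups of one to three animals, deaths assessed on day 7 after administration. LD50 by graphical interpolation.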

Mus musculus [5] = species: Mus musculus; test: Minimum effective dose (MED) required for the potentiation of thiopental sodium induced loss of the righting reflex; format: functional; conditions: read-out: MED
Summary of the method: (§4)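 Five mice per group dosed orally; 60 min later challenged with thiopental sodium 35 mg/kg intravenously. Minimum effective dose potentiating thiopental-induced anesthesia determined.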

Mus musculus [6] = test: Spontaneous motor activity of mice was estimated after 60 minutes of oral administration.; format: functional; design: unit not given here
Summary of the method: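 Oral dosing in mice; activity quantitated with an activity meter over 10 min starting 60 min after dosing. Five groups of three mice per dose.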

[7] = Lethal dose (LD50) required to inhibit the spontaneous motor activity; format: toxicity, organism-based; conditions: mouse, in vivo; summary of the method: as §3
Mus musculus [8] = species: Mus musculus; test: Minimum effective dose (MED) required for the potentiation of thiopental sodium induced loss of the righting reflex (Students t test).; format: functional; conditions: read-out: MED; summary of the method: as §4
Mus musculus [9] = species: Mus musculus; test: Effective dose required for 50% reduction of the control response in mice was obtained by graphical interpolation rotarod performance; format: functional; summary of the method: as §1
Mus musculus [10] = test: as §2; format: functional; summary of the method: as §3

Row | SMILES | ED50 (Mus musculus [1]) [mg/kg] | ED50 (Mus musculus [2]) [mg/kg] | ED50 for inhibition of foot-shock induced fighting (Mus musculus [3]) | LD50 [4] [mg/kg] | minimal effective dose (Mus musculus [5]) [mg/kg] | Activity (Mus musculus [6]) | LD50 [7] [mg/kg] | minimal effective dose (Mus musculus [8]) [mg/kg] | ED50 (Mus musculus [9]) [mg/kg] | LD50 (Mus musculus [10]) [mg/kg]
1 | NCC(=O)NCC(=O)Nc1ccc(Cl)cc1C(=O)c1ccccn1 | 59.5 | 2.8 |  |  |  |  |  |  |  | 
2 | CN(C(=O)CNC(=O)C(N)Cc1ccccc1)c1ccc(Cl)cc1C(=O)c1ccccc1 (stereo unspecified) | 70.7 | 3.9 | 15.1 | > 1000 | 5 | 23.4 |  |  |  | 
3 | CN(C(=O)CNC(=O)[C@@H](N)Cc1ccccc1)c1ccc(Cl)cc1C(=O)c1ccccc1Cl | 52.2 | 1 | 10.2 | > 1000 | 1 | >50 |  |  |  | 
4 | CN(C(=O)CNC(=O)[C@H](N)Cc1ccccc1)c1ccc(Cl)cc1C(=O)c1ccccc1Cl | 77.1 | 4.8 | 20.4 | > 1000 | 10 | >50 |  |  |  | 
5 | CCN(CC)CCN(C(=O)CNC(=O)CN)c1ccc(Cl)cc1C(=O)c1ccccc1F | 50.8 | 1.98 | 9.4 | > 1000 |  | 25 |  |  |  | 
6 | CCc1cc(C(=O)c2ccccc2)c(NC(=O)CNC(=O)CN)s1 | > 100 | > 100 |  |  |  |  |  |  |  | 
7 | CC(C)C(N)C(=O)NCC(=O)Nc1ccc(Cl)cc1C(=O)c1ccccc1 (stereo unspecified) | > 100 | 27.4 |  | > 1000 |  |  |  |  |  | 
8 | CC(C)N(C(=O)CNC(=O)CN)c1ccc(Cl)cc1C(=O)c1ccccc1 | > 100 | 15.8 |  |  |  |  | > 1000 |  |  | 
9 | CCN(CC)CCN(C(=O)CNC(=O)CN)c1ccc(Cl)cc1C(=O)c1ccccc1 | > 100 | 5.7 |  | > 1000 | 5 |  |  |  |  | 
10 | CN(C(=O)CNC(=O)CN)c1ccc(Cl)cc1C(=O)c1ccccc1 | 29.4 | 1 | 10.5 | 750 | 2.5 | 15.1 |  |  |  | 
11 | CN(C(=O)CNC(=O)C(N)Cc1ccccc1)c1ccc(Cl)cc1C(=O)c1ccccc1Cl (stereo unspecified) | 37.5 | 1.6 | 17.1 | > 1000 | 5 | 5.5 |  |  |  | 
12 | CN(C(=O)CNC(=O)CN)c1ccc(Cl)cc1C(=O)c1ccccc1F | 16.7 | 0.3 | 1.6 | > 1000 | 0.1 | 3.1 |  |  |  | 
13 | NC(C(=O)NCC(=O)Nc1ccc(Cl)cc1C(=O)c1ccccc1)c1ccccc1 (stereo unspecified) | > 100 | 27.4 |  | > 1000 |  |  |  |  |  | 
14 | CN(C(=O)CNC(=O)CN)c1ccc(Cl)cc1C(=O)c1ccccc1Cl [LORZAFONE ANHYDROUS] | 35.4 | 0.56 | 3.2 | > 1000 | 0.5 | 1.4 |  |  |  | 
15 | NCC(=O)NCC(=O)Nc1ccc(Cl)cc1C(=O)c1ccccc1Cl | > 100 | 22 |  | > 1000 | 10 |  |  |  |  | 
16 | CN1C(=O)CN=C(c2ccccc2)c2cc(Cl)ccc21 [DIAZEPAM] | 17.7 |  |  |  |  | 8.45 |  | 0.5 |  | 
17 | CC(C)CC(N)C(=O)NCC(=O)Nc1ccc(Cl)cc1C(=O)c1ccccc1 (stereo unspecified) | > 100 | 15.9 |  | > 1000 | 25 |  |  |  |  | 
18 | NCC(=O)NCC(=O)Nc1ccc(Cl)cc1C(=O)c1ccccc1 |  | 14.1 | 14.6 |  | 25 |  | > 1000 |  | 52.4 | 
19 | CC(N)C(=O)NCC(=O)Nc1ccc(Cl)cc1C(=O)c1ccccc1 (stereo unspecified) |  |  |  | > 1000 |  |  |  |  |  | 
20 | CC(C)C(N)C(=O)NCC(=O)N(C)c1ccc(Cl)cc1C(=O)c1ccccc1 (stereo unspecified) | 73.5 | 3.4 | 21.5 | > 1000 | 10 | >50 |  |  |  | 
21 | CC(C)C(N)C(=O)NCC(=O)N(C)c1ccc(Cl)cc1C(=O)c1ccccc1Cl (stereo unspecified) | > 100 | 1.6 |  | 750 |  | >25 |  |  |  | 
22 | CNC1=Nc2ccc(Cl)cc2C(c2ccccc2)=[N+]([O-])C1 [CHLORDIAZEPOXIDE] | 82.3 | 2.71 |  |  |  | 56.09 |  | 2.5 |  | 1080
